Results reported in ChEMBL document CHEMBL4043093, “2-Oxo-3, 4-dihydropyrimido[4, 5-d]pyrimidinyl derivatives as new irreversible pan fibroblast growth factor receptor (FGFR) inhibitors” (Eur J Med Chem, 2017).

Assays:
[1] = molecular target: Fibroblast growth factor receptor 1 (Homo sapiens, UniProt P11362); test: Inhibition of human recombinant His-tagged FGFR1 cytoplasmic domain (308 to 731 residues) expressed in baculovirus using Tyr-4 peptide after 1 hr by FRET-based Z'-Lyte assay
[2] = molecular target: Atypical kinase COQ8A, mitochondrial (Homo sapiens) (UniProt Q8NI60); test: Inhibition of wild-type human […] ADCK3 (M280 to Q647 residues) expressed in Escherichia coli BL21 assessed as residual activity at 1000 nM after 30 mins by Kinomescan method relative to control
Atypical kinase COQ8A, mitochondrial (Homo sapiens), sequence (Q8NI60 163-647 limits assumed): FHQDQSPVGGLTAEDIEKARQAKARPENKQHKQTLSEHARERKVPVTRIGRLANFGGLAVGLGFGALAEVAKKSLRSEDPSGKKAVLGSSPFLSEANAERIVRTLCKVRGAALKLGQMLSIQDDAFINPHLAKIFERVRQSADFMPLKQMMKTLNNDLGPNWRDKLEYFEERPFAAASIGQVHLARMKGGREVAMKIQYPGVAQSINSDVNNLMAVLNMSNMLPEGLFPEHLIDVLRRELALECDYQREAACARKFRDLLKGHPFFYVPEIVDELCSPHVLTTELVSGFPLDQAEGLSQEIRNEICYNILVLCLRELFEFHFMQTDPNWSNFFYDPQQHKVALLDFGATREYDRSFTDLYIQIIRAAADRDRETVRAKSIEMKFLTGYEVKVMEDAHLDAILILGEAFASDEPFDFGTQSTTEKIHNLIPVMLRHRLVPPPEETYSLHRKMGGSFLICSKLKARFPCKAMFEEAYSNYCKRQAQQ
Outline: (§1)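 Single-point screen at a fixed 1 µM, run within a 456-kinase DiscoveRx KINOMEscan panel. Each kinase's read-out is Percent Control, i.e. signal relative to a control without compound. Hits were scored by a Percent Control < 35 cut-off, and an S(35) selectivity score was calculated across the non-mutant kinases.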

[3] = molecular target: Cyclin-dependent kinase 9 (Homo sapiens) (UniProt P50750); test: Inhibition of wild-type human full length CDK9 (M1 to F372 residues) expressed in Escherichia coli BL21 assessed as residual activity at 1000 nM after 30 mins by Kinomescan method relative to control; outline: as §1
[4] = molecular target: Casein kinase I isoform gamma-2 (Homo sapiens) (UniProt P78368); test: Inhibition of wild-type human full length CSNK1G2 (M1 to K415 residues) expressed in Escherichia coli BL21 assessed as residual activity at 1000 nM after 30 mins by Kinomescan method relative to control; outline: as §1
[5] = molecular target: Tyrosine-protein kinase HCK (Homo sapiens) (UniProt P08631); test: Inhibition of wild-type human full length HCK (M22 to P526 residues) expressed in Escherichia coli BL21 assessed as residual activity at 1000 nM after 30 mins by Kinomescan method relative to control
Tyrosine-protein kinase HCK (Homo sapiens), sequence (P08631 2-526 limits assumed): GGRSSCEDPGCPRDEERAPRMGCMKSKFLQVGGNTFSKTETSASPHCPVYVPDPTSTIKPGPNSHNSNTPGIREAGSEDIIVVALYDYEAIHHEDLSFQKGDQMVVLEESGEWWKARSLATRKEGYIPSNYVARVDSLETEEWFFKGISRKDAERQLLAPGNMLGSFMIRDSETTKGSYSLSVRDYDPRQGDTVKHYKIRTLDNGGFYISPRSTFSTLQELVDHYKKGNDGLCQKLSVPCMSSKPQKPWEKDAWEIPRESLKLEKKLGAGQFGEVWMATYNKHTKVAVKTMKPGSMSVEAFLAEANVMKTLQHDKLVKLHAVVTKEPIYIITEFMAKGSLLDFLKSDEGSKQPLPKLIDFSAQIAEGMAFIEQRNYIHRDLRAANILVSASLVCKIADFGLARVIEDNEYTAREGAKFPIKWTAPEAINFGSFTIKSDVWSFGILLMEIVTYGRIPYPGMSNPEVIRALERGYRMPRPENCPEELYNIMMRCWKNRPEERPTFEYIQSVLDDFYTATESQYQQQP
Outline: (§2)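 Single-concentration screen at 1 µM across a 456-kinase KINOMEscan panel. The read-out is Percent Control for each kinase.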

[6] = molecular target: Serine/threonine-protein kinase ICK (Homo sapiens) (UniProt Q9UPZ9); test: Inhibition of wild-type human partial length ICK (M1 to P314 residues) expressed in HEK293 cells assessed as residual activity at 1000 nM after 30 mins by Kinomescan method relative to control; format: cell-based
[7] = molecular target: Tyrosine-protein kinase Lyn (Homo sapiens) (UniProt P07948); test: Inhibition of wild-type human partial length LYN (C219 to Q511 residues) expressed in Escherichia coli BL21 assessed as residual activity at 1000 nM after 30 mins by Kinomescan method relative to control
Tyrosine-protein kinase Lyn (Homo sapiens), sequence (P07948 2-512 limits assumed): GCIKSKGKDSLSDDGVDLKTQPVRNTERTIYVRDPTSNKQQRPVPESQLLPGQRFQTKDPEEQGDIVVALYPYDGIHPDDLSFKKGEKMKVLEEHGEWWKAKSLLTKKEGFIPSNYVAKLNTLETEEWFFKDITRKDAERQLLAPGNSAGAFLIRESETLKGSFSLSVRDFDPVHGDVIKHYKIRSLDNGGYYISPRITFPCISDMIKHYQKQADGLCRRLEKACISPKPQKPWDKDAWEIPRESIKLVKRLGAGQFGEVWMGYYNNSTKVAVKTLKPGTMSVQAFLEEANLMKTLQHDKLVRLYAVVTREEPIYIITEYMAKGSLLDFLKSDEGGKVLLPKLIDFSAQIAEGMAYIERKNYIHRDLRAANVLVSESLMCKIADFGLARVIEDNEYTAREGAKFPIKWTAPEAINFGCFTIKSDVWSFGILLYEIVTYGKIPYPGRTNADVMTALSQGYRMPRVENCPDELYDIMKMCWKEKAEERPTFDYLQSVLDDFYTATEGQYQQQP

[8] = molecular target: Dual specificity mitogen-activated protein kinase kinase 1 (Homo sapiens) (UniProt Q02750); test: Inhibition of wild-type human full length MEK1 (M1 to V393 residues) expressed in HEK293 cells assessed as residual activity at 1000 nM after 30 mins by Kinomescan method relative to control; format: cell-based; outline: as §2
[9] = molecular target: Serine/threonine-protein kinase 3 (Homo sapiens) (UniProt Q13188); test: Inhibition of wild-type human partial length MST2 (D17 to E318 residues) expressed in Escherichia coli BL21 assessed as residual activity at 1000 nM after 30 mins by Kinomescan method relative to control
[10] = molecular target: Cyclin-dependent kinase 18 (Homo sapiens) (UniProt Q07002); test: Inhibition of wild-type human full length PCTK3 (M3 to F474 residues) expressed in Escherichia coli BL21 assessed as residual activity at 1000 nM after 30 mins by Kinomescan method relative to control; outline: as §2
[11] = molecular target: Phosphatidylinositol 4-phosphate 5-kinase type-1 gamma (Homo sapiens) (UniProt O60331); test: Inhibition of wild-type human partial length PIP5K1C (M1 to T668 residues) expressed in HEK293 cells assessed as residual activity at 1000 nM after 30 mins by Kinomescan method relative to control; format: cell-based
[12] = molecular target: cAMP-dependent protein kinase catalytic subunit alpha (Homo sapiens) (UniProt P17612); test: Inhibition of wild-type human partial length PKAC-alpha (G10 to F351 residues) expressed in Escherichia coli BL21 assessed as residual activity at 1000 nM after 30 mins by Kinomescan method relative to control
[13] = molecular target: Protein kinase C eta type (Homo sapiens) (UniProt P24723); test: Inhibition of wild-type human partial length PRKCH (S324 to P683 residues) expressed in Escherichia coli BL21 assessed as residual activity at 1000 nM after 30 mins by Kinomescan method relative to control
[14] = molecular target: Serine/threonine-protein kinase PRP4 homolog (Homo sapiens) (UniProt Q13523); test: Inhibition of wild-type human partial length PRP4 (D657 to I1007 residues) expressed in Escherichia coli BL21 assessed as residual activity at 1000 nM after 30 mins by Kinomescan method relative to control
Serine/threonine-protein kinase PRP4 homolog (Homo sapiens), sequence (Q13523 whole entry, the tested form may be a part): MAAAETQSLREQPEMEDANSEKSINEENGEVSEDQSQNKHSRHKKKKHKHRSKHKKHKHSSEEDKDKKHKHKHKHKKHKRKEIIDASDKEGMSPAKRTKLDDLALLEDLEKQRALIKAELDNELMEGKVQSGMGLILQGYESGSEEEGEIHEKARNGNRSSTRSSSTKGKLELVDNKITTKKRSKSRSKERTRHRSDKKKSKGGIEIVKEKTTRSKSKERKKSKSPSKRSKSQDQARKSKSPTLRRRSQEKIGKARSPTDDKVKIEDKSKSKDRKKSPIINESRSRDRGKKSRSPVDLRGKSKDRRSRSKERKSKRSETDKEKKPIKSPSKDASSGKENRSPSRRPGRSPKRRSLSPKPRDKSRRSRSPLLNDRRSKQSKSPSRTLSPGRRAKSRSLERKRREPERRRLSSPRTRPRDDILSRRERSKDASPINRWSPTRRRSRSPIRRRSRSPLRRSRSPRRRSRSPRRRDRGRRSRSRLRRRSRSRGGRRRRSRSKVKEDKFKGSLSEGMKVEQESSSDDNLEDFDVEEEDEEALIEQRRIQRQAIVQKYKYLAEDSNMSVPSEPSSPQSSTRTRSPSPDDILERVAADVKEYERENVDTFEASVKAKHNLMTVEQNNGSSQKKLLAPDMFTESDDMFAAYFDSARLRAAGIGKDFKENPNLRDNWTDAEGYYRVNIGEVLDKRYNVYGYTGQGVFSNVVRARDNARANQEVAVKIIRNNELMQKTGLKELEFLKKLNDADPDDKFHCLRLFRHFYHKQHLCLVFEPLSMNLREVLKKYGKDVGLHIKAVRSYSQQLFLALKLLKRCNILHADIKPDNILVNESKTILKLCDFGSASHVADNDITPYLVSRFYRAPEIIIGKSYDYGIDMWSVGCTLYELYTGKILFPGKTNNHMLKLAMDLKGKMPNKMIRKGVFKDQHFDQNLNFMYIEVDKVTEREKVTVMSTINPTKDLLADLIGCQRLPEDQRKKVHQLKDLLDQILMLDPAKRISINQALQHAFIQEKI

[15] = molecular target: Proto-oncogene tyrosine-protein kinase receptor Ret (Homo sapiens) (UniProt P07949); test: Inhibition of wild-type human partial length RET (E713 to D1014 residues) expressed in Escherichia coli BL21 assessed as residual activity at 1000 nM after 30 mins by Kinomescan method relative to control
[16] = molecular target: Serine/threonine-protein kinase RIO2 (Homo sapiens) (UniProt Q9BVS4); test: Inhibition of wild-type human partial length RIOK2 (M1 to D313 residues) expressed in HEK293 cells assessed as residual activity at 1000 nM after 30 mins by Kinomescan method relative to control; format: cell-based
[17] = molecular target: Dual serine/threonine and tyrosine protein kinase (Homo sapiens) (UniProt Q6XUX3); test: Inhibition of wild-type human full length RIPK5 (M1 to T929 residues) expressed in HEK293 cells assessed as residual activity at 1000 nM after 30 mins by Kinomescan method relative to control; format: cell-based
Dual serine/threonine and tyrosine protein kinase (Homo sapiens), sequence (Q6XUX3 whole entry, the tested form may be a part): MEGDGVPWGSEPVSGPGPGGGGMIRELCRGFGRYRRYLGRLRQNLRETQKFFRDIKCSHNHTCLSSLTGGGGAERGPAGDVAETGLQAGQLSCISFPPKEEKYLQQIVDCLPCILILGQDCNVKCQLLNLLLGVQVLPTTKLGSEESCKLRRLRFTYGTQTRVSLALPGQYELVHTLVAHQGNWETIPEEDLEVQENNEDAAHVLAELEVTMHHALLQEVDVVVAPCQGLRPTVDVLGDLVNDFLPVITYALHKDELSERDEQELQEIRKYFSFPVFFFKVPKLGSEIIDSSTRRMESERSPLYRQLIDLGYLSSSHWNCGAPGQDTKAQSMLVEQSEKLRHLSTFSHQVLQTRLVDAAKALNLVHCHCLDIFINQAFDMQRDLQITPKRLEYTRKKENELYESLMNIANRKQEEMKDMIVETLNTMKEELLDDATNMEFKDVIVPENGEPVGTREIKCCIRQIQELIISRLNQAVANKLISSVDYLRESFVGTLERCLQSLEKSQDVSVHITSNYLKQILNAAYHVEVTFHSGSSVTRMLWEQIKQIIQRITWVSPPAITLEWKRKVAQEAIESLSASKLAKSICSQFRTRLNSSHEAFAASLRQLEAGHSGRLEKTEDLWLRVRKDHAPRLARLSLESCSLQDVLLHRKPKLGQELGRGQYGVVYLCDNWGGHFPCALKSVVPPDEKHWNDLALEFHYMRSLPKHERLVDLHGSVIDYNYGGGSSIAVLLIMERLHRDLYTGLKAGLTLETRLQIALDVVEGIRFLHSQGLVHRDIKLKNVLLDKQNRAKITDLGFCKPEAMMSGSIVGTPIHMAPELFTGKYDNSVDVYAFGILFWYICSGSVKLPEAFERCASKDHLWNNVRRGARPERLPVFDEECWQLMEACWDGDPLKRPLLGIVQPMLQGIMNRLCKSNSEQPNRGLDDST

[18] = molecular target: Ribosomal protein S6 kinase beta-1 (Homo sapiens) (UniProt P23443); test: Inhibition of wild-type human partial length S6K1 (M1 to S421 residues) expressed in HEK293 cells assessed as residual activity at 1000 nM after 30 mins by Kinomescan method relative to control; format: cell-based
[19] = molecular target: Serine/threonine-protein kinase Sgk2 (Homo sapiens) (UniProt Q9HBY8); test: Inhibition of wild-type human partial length SGK2 (L54 to C427 residues) expressed in HEK293 cells assessed as residual activity at 1000 nM after 30 mins by Kinomescan method relative to control; format: cell-based
[20] = molecular target: Serine/threonine-protein kinase 36 (Homo sapiens) (UniProt Q9NRP7); test: Inhibition of wild-type human partial length STK36 (M1 to T271 residues) expressed in Escherichia coli BL21 assessed as residual activity at 1000 nM after 30 mins by Kinomescan method relative to control
[21] = molecular target: VEGFR2 (vascular endothelial growth factor receptor 2) (Homo sapiens, UniProt P35968); test: Inhibition of wild-type human partial length VEGFR2 (R787 to P1253 residues) expressed in HEK293 cells assessed as residual activity at 1000 nM after 30 mins by Kinomescan method relative to control; format: cell-based; conditions: read-out: Activity
VEGFR2 (vascular endothelial growth factor receptor 2), sequence (P35968 whole entry, the tested form may be a part): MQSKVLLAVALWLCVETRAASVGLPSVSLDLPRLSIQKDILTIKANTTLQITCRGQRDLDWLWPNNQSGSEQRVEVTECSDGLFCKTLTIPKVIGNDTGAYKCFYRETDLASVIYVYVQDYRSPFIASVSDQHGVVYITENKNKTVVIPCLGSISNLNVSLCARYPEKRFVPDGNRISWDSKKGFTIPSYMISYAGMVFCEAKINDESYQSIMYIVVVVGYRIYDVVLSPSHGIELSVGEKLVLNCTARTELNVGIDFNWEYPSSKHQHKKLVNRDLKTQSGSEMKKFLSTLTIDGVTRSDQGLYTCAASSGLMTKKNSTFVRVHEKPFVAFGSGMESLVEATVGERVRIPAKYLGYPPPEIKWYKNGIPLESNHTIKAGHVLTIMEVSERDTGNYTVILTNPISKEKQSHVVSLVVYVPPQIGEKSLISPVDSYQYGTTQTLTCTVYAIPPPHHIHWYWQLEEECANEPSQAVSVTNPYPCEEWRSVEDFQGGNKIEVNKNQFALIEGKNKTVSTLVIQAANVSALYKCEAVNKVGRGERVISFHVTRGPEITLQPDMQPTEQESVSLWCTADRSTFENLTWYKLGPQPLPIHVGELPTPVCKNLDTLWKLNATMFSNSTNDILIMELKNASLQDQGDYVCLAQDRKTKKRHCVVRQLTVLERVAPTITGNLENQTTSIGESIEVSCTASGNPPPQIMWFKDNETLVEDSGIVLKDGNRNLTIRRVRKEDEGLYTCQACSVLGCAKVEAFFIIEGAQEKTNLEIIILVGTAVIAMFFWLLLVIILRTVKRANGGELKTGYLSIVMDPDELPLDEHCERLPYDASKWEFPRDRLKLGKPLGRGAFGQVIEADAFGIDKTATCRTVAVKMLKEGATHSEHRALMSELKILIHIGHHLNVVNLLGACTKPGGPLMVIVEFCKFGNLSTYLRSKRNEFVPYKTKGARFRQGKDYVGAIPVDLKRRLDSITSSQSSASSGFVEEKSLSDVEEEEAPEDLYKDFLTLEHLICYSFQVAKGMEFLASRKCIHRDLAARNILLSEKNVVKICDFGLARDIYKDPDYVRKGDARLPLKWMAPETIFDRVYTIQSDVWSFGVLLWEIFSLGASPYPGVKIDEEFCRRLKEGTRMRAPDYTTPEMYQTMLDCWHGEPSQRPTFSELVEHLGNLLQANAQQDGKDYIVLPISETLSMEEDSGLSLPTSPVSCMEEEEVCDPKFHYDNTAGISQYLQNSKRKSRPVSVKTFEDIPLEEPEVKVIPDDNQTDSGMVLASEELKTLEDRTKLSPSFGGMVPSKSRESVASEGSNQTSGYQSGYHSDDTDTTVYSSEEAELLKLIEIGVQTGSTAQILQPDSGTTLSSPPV

[22] = molecular target: Serine/threonine-protein kinase 25 (Homo sapiens) (UniProt O00506); test: Inhibition of wild-type human partial length YSK1 (V14 to H295 residues) expressed in Escherichia coli BL21 assessed as residual activity at 1000 nM after 30 mins by Kinomescan method relative to control

## COc1cc(OC)c(Cl)c(N2Cc3cnc(Nc4ccc(F)cc4)nc3N(C3CCN(C(=O)/C=C/CN(C)C)CC3)C2=O)c1Cl
[1]
  IC50: 990 pM
[2]
  Activity: 100%
[3]
  Activity: 97%
[4]
  Activity: 100%
[5]
  Activity: 10%
[6]
  Activity: 100%
[7]
  Activity: 7.6%
[8]
  Activity: 100%
[9]
  Activity: 64%
[10]
  Activity: 93%
[11]
  Activity: 92%
[12]
  Activity: 100%
[13]
  Activity: 91%
[14]
  Activity: 92%
[15]
  Activity: 8.1%
[16]
  Activity: 100%
[17]
  Activity: 100%
[18]
  Activity: 92%
[19]
  Activity: 100%
[20]
  Activity: 100%
[21]
  activity at 0.5 h, 1 µM: 7.3%
[22]
  Activity: 97%
